# ChEMBL document CHEMBL3352788, “Characterization of selective exosite-binding inhibitors of matrix metalloproteinase 13 that prevent articular cartilage degradation in vitro” (J Med Chem, 2014)
# Experiments:
# [1] = target: Angiotensin-converting enzyme (Homo sapiens) (UniProt P12821); test: Inhibition of recombinant human ACE using RPFNYLAK substrate up to 20 uM
# Outline: (§1)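 Outsourced microfluidic protease panel. Compound was preincubated with each protease for 30 min at 25 °C, then peptide substrate was added for 3 h at 25 °C and quenched with SDS/EDTA/iodoacetate. Substrate-to-product conversion was measured on LabChip. Compounds were tested singly in a 12-point 3-fold dilution series, top 20 μM (5 μM for two reference compounds).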
# [2] = target: Beta-secretase 1 (Homo sapiens) (UniProt P56817); test: Inhibition of recombinant human BACE1 using SEVNLDAEFRKKRR substrate at up to 20 uM after 3 hrs; outline: as §1
# [3] = target: T1, Caspase-2 (Homo sapiens) (UniProt P42575); test: Inhibition of recombinant human caspase 2 using DEVDAA substrate at up to 20 uM after 3 hrs; outline: as §1
# T1 sequence (whole entry): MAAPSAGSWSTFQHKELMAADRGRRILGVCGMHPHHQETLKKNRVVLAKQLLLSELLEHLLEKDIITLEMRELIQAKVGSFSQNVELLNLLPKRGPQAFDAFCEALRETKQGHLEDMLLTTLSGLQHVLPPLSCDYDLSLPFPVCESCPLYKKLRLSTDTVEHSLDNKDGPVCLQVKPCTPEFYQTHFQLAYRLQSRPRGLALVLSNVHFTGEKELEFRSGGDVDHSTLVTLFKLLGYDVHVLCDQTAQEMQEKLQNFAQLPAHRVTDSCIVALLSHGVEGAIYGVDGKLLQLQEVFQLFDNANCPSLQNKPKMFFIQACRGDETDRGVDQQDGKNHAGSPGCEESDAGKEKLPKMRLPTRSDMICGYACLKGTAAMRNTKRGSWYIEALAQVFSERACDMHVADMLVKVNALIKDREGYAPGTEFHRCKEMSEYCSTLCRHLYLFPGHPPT
# [4] = target: T2, Caspase-3 (Homo sapiens) (UniProt P42574); test: Inhibition of recombinant human caspase 3 using DEVDAA substrate at up to 20 uM after 3 hrs; outline: as §1
# T2 sequence (whole entry): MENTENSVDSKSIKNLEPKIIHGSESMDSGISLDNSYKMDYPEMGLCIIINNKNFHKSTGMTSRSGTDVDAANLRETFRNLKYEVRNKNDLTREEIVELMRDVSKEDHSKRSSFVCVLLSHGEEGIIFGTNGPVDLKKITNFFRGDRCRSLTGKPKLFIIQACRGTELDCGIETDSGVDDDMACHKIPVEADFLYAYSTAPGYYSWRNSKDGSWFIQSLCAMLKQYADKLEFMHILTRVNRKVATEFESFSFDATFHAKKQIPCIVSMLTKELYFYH
# [5] = target: T3, Caspase-5 (Homo sapiens) (UniProt P51878); test: Inhibition of recombinant human caspase 5 using LEHDGP substrate at up to 20 uM after 3 hrs; outline: as §1
# T3 sequence (whole entry): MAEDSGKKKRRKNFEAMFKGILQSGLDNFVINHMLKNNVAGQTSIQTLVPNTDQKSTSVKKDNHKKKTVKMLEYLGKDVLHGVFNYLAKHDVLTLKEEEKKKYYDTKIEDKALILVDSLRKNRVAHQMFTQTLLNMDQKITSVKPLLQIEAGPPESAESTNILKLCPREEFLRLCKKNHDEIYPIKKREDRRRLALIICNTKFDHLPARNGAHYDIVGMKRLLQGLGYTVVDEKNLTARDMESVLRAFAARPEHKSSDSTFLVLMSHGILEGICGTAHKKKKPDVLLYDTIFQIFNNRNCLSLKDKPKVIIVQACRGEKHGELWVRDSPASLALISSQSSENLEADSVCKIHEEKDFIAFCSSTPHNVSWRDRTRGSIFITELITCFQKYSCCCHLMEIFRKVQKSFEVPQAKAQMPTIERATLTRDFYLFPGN
# [6] = target: T4, Caspase-7 (Homo sapiens) (UniProt P55210); test: Inhibition of recombinant human caspase 7 using DEVDAA substrate at up to 20 uM after 3 hrs; outline: as §1
# T4 sequence (whole entry): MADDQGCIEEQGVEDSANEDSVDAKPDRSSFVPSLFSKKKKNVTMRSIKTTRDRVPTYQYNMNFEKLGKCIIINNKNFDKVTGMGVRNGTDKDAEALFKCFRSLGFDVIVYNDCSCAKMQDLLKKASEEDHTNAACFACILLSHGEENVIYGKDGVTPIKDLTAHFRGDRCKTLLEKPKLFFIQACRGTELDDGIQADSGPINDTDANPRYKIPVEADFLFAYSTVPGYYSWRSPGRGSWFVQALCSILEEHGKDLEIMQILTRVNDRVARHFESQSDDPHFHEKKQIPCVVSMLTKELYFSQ
# [7] = target: Furin (Homo sapiens) (UniProt P09958); test: Inhibition of recombinant human furin using RRVKRSLD substrate at up to 20 uM after 3 hrs
# Outline: (§2)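 Each protease was preincubated 30 min at 25 °C with compound in its assay buffer. Peptide substrate was then added and the reaction ran 3 h at 25 °C before quenching with SDS/EDTA/iodoacetate. Substrate-to-product conversion (%) was read by microfluidic electrophoresis. Compounds were tested in singlicate as 12-point 3-fold dilutions from 20 μM to 0.1 nM. IC50 was taken as the concentration giving 50% of no-compound control activity.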
# [8] = target: Prothrombin (Homo sapiens) (UniProt P00734); test: Inhibition of recombinant human thrombin using PRTLT substrate at up to 20 uM after 3 hrs; outline: as §2
# [9] = target: Cytochrome P450 2C9 (Homo sapiens, UniProt P11712); test: Inhibition of CYP2C9 (unknown origin) using diclofenac substrate; format: ADME
# Outline: (§3)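 Human liver microsomes with probe substrate and an NADPH-regenerating system in 0.1 M potassium phosphate pH 7.4 at 37 °C, run in duplicate. Inhibitor at 0–20 μM (0–2.5 μM for one compound), eight concentrations. Reactions were stopped with acetonitrile/formic acid containing isotope-labelled internal standard, and metabolite area ratios were compared with and without inhibitor. IC50 was taken by linear interpolation between bracketing concentrations.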
# [10] = target: Cytochrome P450 2C19 (Homo sapiens, UniProt P33261); test: Inhibition of CYP2C19 (unknown origin) using (S)-mephentoin substrate; format: ADME; outline: as §3
# Cytochrome P450 2C19, sequence (P33261 whole entry): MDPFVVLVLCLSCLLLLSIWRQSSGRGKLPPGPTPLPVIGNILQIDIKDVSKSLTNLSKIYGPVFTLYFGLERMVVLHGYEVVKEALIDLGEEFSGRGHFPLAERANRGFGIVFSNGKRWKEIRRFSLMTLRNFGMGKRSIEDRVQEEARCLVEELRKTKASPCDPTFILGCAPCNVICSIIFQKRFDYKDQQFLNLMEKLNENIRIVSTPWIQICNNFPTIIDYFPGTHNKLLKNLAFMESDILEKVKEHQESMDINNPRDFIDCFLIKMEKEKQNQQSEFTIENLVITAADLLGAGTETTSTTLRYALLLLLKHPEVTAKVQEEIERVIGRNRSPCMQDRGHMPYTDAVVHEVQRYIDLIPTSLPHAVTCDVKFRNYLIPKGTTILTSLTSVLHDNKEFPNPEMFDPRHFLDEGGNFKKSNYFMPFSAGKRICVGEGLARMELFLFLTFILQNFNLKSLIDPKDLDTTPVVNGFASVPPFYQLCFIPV
# Cytochrome P450 2C9, sequence (P11712 whole entry): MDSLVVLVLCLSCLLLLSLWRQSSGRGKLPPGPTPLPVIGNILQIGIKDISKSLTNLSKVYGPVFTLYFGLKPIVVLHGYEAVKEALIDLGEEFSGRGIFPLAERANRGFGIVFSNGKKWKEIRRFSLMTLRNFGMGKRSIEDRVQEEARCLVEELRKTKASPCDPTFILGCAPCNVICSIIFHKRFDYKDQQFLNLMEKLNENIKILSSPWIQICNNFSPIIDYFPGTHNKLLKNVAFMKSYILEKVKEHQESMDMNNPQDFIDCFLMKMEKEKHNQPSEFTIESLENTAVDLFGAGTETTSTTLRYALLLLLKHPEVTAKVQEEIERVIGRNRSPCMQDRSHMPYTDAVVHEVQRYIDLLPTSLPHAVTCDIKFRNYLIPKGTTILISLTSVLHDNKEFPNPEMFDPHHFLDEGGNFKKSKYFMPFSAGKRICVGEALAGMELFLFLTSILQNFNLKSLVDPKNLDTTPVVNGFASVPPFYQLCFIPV
# Furin (Homo sapiens), sequence (P09958 whole entry): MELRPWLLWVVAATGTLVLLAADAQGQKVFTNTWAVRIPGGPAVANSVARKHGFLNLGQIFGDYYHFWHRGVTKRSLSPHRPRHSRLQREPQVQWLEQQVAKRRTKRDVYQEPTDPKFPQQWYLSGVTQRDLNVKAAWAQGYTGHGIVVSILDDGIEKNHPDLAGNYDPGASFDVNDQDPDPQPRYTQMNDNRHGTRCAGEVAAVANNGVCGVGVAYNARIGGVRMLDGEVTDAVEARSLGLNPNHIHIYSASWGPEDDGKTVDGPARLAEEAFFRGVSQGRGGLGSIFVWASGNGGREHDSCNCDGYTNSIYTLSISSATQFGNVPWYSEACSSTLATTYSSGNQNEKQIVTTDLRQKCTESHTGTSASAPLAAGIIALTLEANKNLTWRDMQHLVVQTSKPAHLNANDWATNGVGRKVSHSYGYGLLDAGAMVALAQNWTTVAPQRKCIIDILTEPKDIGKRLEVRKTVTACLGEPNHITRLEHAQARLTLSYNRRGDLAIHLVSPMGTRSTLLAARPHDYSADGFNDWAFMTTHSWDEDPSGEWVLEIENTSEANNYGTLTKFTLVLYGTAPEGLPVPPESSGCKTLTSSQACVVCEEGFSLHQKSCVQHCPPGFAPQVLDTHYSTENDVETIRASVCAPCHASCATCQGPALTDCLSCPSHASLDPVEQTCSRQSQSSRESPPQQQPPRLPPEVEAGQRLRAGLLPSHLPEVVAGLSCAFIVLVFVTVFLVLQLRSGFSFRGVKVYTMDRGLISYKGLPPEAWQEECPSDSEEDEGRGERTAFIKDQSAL
# Beta-secretase 1 (Homo sapiens), sequence (P56817 whole entry): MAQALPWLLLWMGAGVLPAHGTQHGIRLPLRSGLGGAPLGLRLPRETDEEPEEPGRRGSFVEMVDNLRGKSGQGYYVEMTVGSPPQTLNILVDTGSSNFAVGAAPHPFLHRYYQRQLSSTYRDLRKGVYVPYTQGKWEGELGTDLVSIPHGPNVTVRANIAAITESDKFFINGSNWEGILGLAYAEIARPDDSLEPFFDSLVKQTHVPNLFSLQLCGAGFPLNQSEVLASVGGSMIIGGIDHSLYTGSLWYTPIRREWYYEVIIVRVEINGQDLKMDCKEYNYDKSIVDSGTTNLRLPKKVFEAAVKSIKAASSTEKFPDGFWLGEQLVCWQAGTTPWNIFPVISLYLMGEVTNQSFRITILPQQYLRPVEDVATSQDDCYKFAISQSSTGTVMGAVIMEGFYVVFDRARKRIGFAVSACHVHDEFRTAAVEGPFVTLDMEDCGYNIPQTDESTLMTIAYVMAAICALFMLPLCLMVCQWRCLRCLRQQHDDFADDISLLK
# Angiotensin-converting enzyme (Homo sapiens), sequence (P12821 whole entry): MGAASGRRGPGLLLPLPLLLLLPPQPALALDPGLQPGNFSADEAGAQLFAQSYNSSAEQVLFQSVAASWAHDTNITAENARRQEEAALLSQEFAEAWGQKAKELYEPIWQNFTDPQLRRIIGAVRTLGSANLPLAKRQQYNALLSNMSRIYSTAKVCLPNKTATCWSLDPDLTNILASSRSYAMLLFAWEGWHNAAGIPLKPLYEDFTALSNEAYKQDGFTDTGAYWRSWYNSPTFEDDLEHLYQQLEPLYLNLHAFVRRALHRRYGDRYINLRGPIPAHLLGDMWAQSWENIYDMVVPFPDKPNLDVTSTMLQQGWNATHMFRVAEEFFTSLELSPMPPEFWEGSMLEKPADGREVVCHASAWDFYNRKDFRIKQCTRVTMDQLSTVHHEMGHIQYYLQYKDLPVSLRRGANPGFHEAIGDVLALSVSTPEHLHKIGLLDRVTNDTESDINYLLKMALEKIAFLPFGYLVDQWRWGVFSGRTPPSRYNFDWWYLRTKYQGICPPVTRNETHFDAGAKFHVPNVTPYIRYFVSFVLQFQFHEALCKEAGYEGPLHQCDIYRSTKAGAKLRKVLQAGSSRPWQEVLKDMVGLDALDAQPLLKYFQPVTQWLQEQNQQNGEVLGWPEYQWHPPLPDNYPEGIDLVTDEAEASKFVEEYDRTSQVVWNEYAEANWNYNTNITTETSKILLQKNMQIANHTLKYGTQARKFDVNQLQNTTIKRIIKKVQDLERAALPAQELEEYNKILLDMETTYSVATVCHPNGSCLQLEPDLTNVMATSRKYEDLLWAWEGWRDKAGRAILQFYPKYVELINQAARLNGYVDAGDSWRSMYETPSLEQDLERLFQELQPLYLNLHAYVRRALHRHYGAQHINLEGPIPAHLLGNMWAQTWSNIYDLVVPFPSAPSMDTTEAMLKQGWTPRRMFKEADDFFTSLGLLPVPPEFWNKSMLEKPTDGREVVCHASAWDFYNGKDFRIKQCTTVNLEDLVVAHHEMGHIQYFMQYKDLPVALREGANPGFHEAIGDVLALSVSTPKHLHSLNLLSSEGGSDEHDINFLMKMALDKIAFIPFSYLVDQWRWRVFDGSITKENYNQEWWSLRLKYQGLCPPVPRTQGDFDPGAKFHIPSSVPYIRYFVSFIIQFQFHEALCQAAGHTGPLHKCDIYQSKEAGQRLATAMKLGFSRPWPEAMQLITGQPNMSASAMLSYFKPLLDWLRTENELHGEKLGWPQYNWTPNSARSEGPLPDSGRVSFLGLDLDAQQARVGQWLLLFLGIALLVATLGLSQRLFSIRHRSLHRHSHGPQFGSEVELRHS
Compound,inhibition [1] [%],inhibition [2] [%],inhibition [3] [%],inhibition [4] [%],inhibition [5] [%],inhibition [6] [%],inhibition [7] [%],inhibition [8] [%],IC50 [9] [µM],IC50 [10] [µM]
Oc1nc(SCc2ccc(Cl)cc2)nc2c1CCC2,> 10,< 10,< 10,< 10,< 10,< 10,< 10,< 10,19,6.5
Cc1cc(CNC(=O)c2cc(C(=O)NCc3ccc(F)c(C)c3)ncn2)ccc1F,,,,,,,,,> 20,> 20
Cn1c(=O)n(Cc2ccc(C(=O)O)cc2)c(=O)c2cc(C#CCc3ccccc3)ccc21,,,,,,,,,> 2.5,> 2.5
Cc1ccc(CSc2nc(O)c3c(n2)CCC3)cc1,> 10,< 10,< 10,< 10,> 10,< 10,< 10,< 10,,
COC(=O)c1ccc(CSc2nc3c(c(=O)[nH]2)CCC3)cc1,> 10,< 10,< 10,< 10,< 10,< 10,< 10,< 10,> 20,> 20
